Experimental data published in ChEMBL document CHEMBL3769367, “Orexin Receptor Antagonists: New Therapeutic Agents for the Treatment of Insomnia” (J Med Chem, 2016).

Legend:
[1] = system: Homo sapiens; assay: Effect on sleep parameter in insomnia patient assessed as wake after sleep onset time at 10 mg, po administered two consecutive nights 90 mins prior to sleep by polysomnography; type: functional
[2] = system: Homo sapiens; assay: Effect on sleep parameter in insomnia patient assessed as total sleep time at 10 mg, po administered two consecutive nights 90 mins prior to sleep by polysomnography; type: functional
[3] = system: Homo sapiens; assay: Effect on sleep parameter in insomnia patient assessed as sleep efficiency at 10 mg, po administered two consecutive nights 90 mins prior to sleep by polysomnography; type: functional
[4] = system: Homo sapiens; assay: Effect on sleep parameter in insomnia patient assessed as wake after sleep onset time at 30 mg, po administered two consecutive nights 90 mins prior to sleep by polysomnography; type: functional
[5] = system: Plasma; assay: Drug metabolism in human plasma assessed as (S)-2-(2-((1-(5-(4-fluorophenyl)-2-methylthiazole-4-carbonyl)piperidin-2-yl)methylcarbamoyl)-6-hydroxyphenyl)acetic acid formation at 30 mg, po by LSC analysis; type: ADME, organism-based; conditions: in vivo
Outline: (§1)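 Eight healthy subjects received a single 30 mg oral dose of radiolabeled compound. Plasma extracts were profiled for metabolites, each expressed as a percentage of the radioactive dose.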

[6] = system: Homo sapiens; assay: Effect on sleep parameter in insomnia patient assessed as wake after sleep onset time at 60 mg, po administered two consecutive nights 90 mins prior to sleep by polysomnography; type: functional
[7] = system: Homo sapiens; assay: Effect on sleep parameter in insomnia patient assessed as latency to persistent sleep time at 60 mg, po administered two consecutive nights 90 mins prior to sleep by polysomnography; type: functional
[8] = Half life in human plasma; type: ADME, organism-based
[9] = system: Homo sapiens; assay: Effect on sleep parameter in insomnia patient assessed as sleep efficiency at 30 mg, po administered two consecutive nights 90 mins prior to sleep by polysomnography; type: functional
[10] = Apparent half life of the compound in human; type: ADME, organism-based; conditions: in vivo, read-out: t1/2(app) (converted)
[11] = system: Homo sapiens; assay: Effect on sleep parameter in insomnia patient assessed as sleep efficiency at 60 mg, po administered two consecutive nights 90 mins prior to sleep by polysomnography; type: functional
[12] = system: Homo sapiens; assay: Effect on sleep parameter in insomnia patient assessed as total sleep time at 60 mg, po administered two consecutive nights 90 mins prior to sleep by polysomnography; type: functional
[13] = system: Homo sapiens; assay: Effect on sleep parameter in insomnia patient assessed as total sleep time at 30 mg, po administered two consecutive nights 90 mins prior to sleep by polysomnography; type: functional
[14] = system: Homo sapiens; assay: Effect on sleep parameter in insomnia patient assessed as latency to persistent sleep time at 30 mg, po administered two consecutive nights 90 mins prior to sleep by polysomnography; type: functional
[15] = system: Homo sapiens; assay: Effect on sleep parameter in insomnia patient assessed as latency to persistent sleep time at 10 mg, po administered two consecutive nights 90 mins prior to sleep by polysomnography; type: functional
[16] = system: Plasma; assay: Drug metabolism in human plasma assessed as 2-(((S)-1-(5-(4-fluorophenyl)-2-methylthiazole-4-carbonyl)piperidin-2-yl)methyl)-3,5-dihydroxy-3,4-dihydroisoquinolin-1(2H)-one formation at 30 mg, po by LSC analysis; type: ADME, organism-based; conditions: in vivo; outline: as §1
[17] = Half life in human plasma at 1 to 1500 mg, po administered as single dose; type: ADME, organism-based
[18] = Half life in Beagle dog 1 mg/kg, iv; type: ADME, organism-based, Canis lupus familiaris; conditions: in vivo
[19] = system: Canis familiaris; assay: Effect on sleep parameter in po dosed Beagle dog by EEG analysis; type: functional, Canis lupus familiaris
[20] = Plasma protein binding in Wistar rat; type: ADME, cell-free; conditions: read-out: PPB (converted)
[21] = system: Rattus norvegicus; assay: Effect on sleep parameter in po dosed Wistar rat by EEG analysis; type: functional
[22] = Oral bioavailability in Wistar rat at 10 mg/kg; type: ADME, organism-based; conditions: in vivo
[23] = Oral bioavailability in Beagle dog at 3 mg/kg; type: ADME, organism-based, Canis lupus familiaris; conditions: in vivo
[24] = Half life in Wistar rat at 1 mg/kg, iv; type: ADME, organism-based; conditions: in vivo
[25] = Clearance in Beagle dog 1 mg/kg, iv; type: ADME, organism-based, Canis lupus familiaris; conditions: in vivo
[26] = Clearance in Wistar rat at 1 mg/kg, iv; type: ADME, organism-based; conditions: in vivo
[27] = Plasma protein binding in human; type: ADME, cell-free; conditions: read-out: PPB (converted)
[28] = Tmax in human at 1 to 1500 mg, po administered as single dose; type: ADME, organism-based; conditions: in vivo
[29] = Plasma protein binding in Beagle dog; type: ADME, cell-free, Canis lupus familiaris; conditions: read-out: PPB (converted)
[30] = Ratio of drug level in brain to plasma in Wistar rat; type: ADME, cell-free; conditions: read-out: BPR
[31] = Clearance in iv dosed rhesus monkey; type: ADME, organism-based, Macaca mulatta; conditions: in vivo
[32] = Plasma protein binding in Sprague-Dawley rat; type: ADME, cell-free; conditions: read-out: PPB (converted)
[33] = Tmax in human plasma at 5 to 250 mg, po; type: ADME, organism-based
[34] = system: Mus musculus; assay: Effect on sleep parameter in po dosed C57/BL6 mouse by EEG analysis; type: functional
[35] = Oral bioavailability in Sprague-Dawley rat; type: ADME, organism-based; conditions: in vivo
[36] = system: Rhesus monkey; assay: Effect on sleep parameter in po dosed rhesus monkey by EEG analysis; type: functional, Macaca mulatta
[37] = Clearance in iv dosed Sprague-Dawley rat; type: ADME, organism-based; conditions: in vivo
[38] = target: Cytochrome P450 3A4 (Homo sapiens, UniProt P08684); assay: Inhibition of CYP3A4 (unknown origin); type: ADME
[39] = species on record: Rattus norvegicus; assay: Receptor occupancy at OX2R in rat brain assessed as drug level in plasma; type: functional
[40] = Half life in iv dosed Sprague-Dawley rat; type: ADME, organism-based; conditions: in vivo
[41] = Oral bioavailability rhesus monkey; type: ADME, organism-based, Macaca mulatta; conditions: in vivo
[42] = Half life in human plasma at 5 to 250 mg, po; type: ADME, organism-based
[43] = Clearance in iv dosed Beagle dog; type: ADME, organism-based, Canis lupus familiaris; conditions: in vivo
[44] = Plasma protein binding in rhesus monkey; type: ADME, cell-free, Macaca mulatta; conditions: read-out: PPB (converted)
[45] = Lipophilicity, log D of the compound; type: physicochemical; conditions: octanol/water
[46] = system: Rattus norvegicus; assay: Effect on sleep parameter in po dosed Sprague-Dawley rat by EEG analysis; type: functional
[47] = Oral bioavailability Beagle dog; type: ADME, organism-based, Canis lupus familiaris; conditions: in vivo
[48] = Half life in iv dosed rhesus monkey; type: ADME, organism-based, Macaca mulatta; conditions: in vivo
[49] = system: Liver microsome; assay: GSH activity in human liver microsomes assessed as reduction in GSH adduct formation; type: ADME; design: scale not given: the % may be the effect or the level left
[50] = target: T1, Orexin/Hypocretin receptor type 1 (Homo sapiens, UniProt O43613); assay: Antagonist activity at human OX1R expressed in CHO cells by FLIPR assay; type: cell-based
T1 sequence (O43613 whole entry): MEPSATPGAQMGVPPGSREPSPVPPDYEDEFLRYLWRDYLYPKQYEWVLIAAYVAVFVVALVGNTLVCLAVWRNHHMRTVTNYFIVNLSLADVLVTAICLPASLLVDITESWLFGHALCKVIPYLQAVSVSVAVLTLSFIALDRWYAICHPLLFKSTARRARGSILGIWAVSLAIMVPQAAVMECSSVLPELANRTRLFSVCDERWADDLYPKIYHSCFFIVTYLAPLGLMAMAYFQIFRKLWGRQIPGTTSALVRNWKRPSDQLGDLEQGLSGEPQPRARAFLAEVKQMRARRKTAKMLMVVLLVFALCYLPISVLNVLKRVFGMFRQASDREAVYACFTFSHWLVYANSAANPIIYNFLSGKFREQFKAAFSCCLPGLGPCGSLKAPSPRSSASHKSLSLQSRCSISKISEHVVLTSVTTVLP

[51] = target: T2, Orexin receptor type 2 (Homo sapiens, UniProt O43614); assay: Antagonist activity at human OX2R expressed in CHO cells by FLIPR assay; type: cell-based
T2 sequence (O43614 whole entry): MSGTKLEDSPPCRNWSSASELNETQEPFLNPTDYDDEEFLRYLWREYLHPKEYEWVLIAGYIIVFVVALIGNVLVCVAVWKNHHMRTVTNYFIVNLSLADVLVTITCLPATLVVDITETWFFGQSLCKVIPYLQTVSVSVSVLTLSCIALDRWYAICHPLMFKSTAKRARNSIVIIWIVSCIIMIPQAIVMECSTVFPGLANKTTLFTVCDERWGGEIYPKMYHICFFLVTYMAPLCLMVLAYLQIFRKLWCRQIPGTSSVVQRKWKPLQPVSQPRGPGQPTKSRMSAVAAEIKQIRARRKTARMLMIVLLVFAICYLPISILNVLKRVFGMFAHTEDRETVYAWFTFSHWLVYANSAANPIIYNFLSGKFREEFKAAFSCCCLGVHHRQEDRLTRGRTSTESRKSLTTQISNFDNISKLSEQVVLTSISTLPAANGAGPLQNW

[52] = Half life in iv dosed Beagle dog; type: ADME, organism-based, Canis lupus familiaris; conditions: in vivo

Cytochrome P450 3A4, sequence (P08684 whole entry): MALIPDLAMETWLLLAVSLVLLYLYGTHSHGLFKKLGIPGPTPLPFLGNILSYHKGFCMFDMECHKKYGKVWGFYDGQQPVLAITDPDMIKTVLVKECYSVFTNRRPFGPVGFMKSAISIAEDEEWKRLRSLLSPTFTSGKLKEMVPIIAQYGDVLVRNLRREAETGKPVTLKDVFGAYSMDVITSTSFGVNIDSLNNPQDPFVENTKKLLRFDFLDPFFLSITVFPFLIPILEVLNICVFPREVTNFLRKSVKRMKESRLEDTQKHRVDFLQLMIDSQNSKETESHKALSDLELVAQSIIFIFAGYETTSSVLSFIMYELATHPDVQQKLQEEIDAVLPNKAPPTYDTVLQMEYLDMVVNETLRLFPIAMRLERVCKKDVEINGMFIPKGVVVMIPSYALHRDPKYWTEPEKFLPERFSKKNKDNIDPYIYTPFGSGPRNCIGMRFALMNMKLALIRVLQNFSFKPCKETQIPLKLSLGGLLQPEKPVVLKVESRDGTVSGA

Cc1nc(C(=O)N2CCCC[C@H]2CNC(=O)c2cccc3occc23)c(-c2ccc(F)cc2)s1 (stereo in doubt; form 1) [SB-649868]
Time [1]: 3.2 min
Time [2]: 22.4 min
Activity [3]: 4.7%
Time [4]: -18.4 min
Drug metabolism [5]: 11 %ID
Time [6]: -29 min
Time [7]: -43.7 min
half-life [8]: 4 h
Activity [9]: 10.4%
half-life [10]: 5 h
Activity [11]: 14.6%
Time [12]: 69.8 min
Time [13]: 49.7 min
Time [14]: -33 min
Time [15]: -26.1 min
Drug metabolism [16]: 2 %ID

COc1ccc(S(=O)(=O)N2CCC[C@H]2C(=O)Nc2cc(C)cc(C)c2)cc1 [ACT-462206]
half-life [17]: 10 h
half-life [18]: 1.7 h
Activity [19]: 100 mg/kg
fraction unbound [20]: 0.007
Activity [21]: 100 mg/kg
bioavailability [22]: 39%
bioavailability [23]: 52%
half-life [24]: 1.9 h
clearance [25]: 11 mL/min/kg
clearance [26]: 29 mL/min/kg
fraction unbound [27]: 0.007
Tmax [28]: 1.5 h
fraction unbound [29]: 0.011
Kp [30]: 0.46

COc1ccc(CNC(=O)c2cc(-c3cncc(Cl)c3)cnc2-c2ccccn2)nc1OC [MK-1064]
clearance [31]: 12 mL/min/kg
fraction unbound [32]: 0.19
Activity [19]: 1 mg/kg
Tmax [33]: 1 h
Activity [34]: 100 mg/kg
bioavailability [35]: 54%
Activity [36]: 10 mg/kg
clearance [37]: 36 mL/min/kg
IC50 [38]: 28 µM
Occ90 [39]: 695 nM
half-life [40]: 0.3 h
bioavailability [41]: 16%
half-life [42]: 1.6 h
clearance [43]: 16 mL/min/kg
fraction unbound [44]: 0.06
fraction unbound [27]: 0.03
logD [45]: 1.8
Activity [46]: 20 mg/kg
bioavailability [47]: 48%
half-life [48]: 0.8 h
Activity [49]: 85%
fraction unbound [29]: 0.29
IC50 [50]: 1.79 µM
IC50 [51]: 0.018 µM
half-life [52]: 1 h
